From ChEMBL document CHEMBL5678802, “Small-molecule p21-activated kinase inhibitor PF-3758309 is a potent inhibitor of oncogenic signaling and tumor growth” (Proc Natl Acad Sci U S A, 2010)
Calls of active or inactive are those of the source. The calls are words filed in the database; no cut-off is given here.

Tests used:
[1] = Drug exposure in nude mouse xenografted with human HCT-116 cells at 1.1 to 3.3 mg/kg, sc administered for 6 days; type: ADME, organism-based; details: in vivo, dose 1.1-3.3 mg/kg, time 6 day, read-out: Drug uptake
DLD-1 [2] = test: Antitumor activity against PAK4 -/+ human DLD-1 cells xenografted in nude mouse assessed as tumor growth inhibition at 20 mg/kg, po administered once daily for 9 to 18 days relative to control; type: functional; details: time 9-18 day, read-out: TGI
Outline: (§1)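 Tumor cells were implanted s.c. into the right flank of female nu/nu nude mice aged 6–8 weeks. Animals were randomized into treatment groups once tumors were established (example: day 8 postimplant, about 170 mm3, animals >22 g). Compound in 0.5% methylcellulose was given by oral gavage. Tumors were measured with calipers two to three times per week.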

[3] = biological target: T1, Tyrosine-protein kinase Fgr (Homo sapiens, UniProt P09769); test: Inhibition of human FGR assessed as inhibition constant in presence of ATP
[4] = biological target: T2, Protein kinase C beta type (Homo sapiens, UniProt P05771); test: Inhibition of human PKCbeta1 in presence of ATP
Target sequence in this assay (P05771 whole entry): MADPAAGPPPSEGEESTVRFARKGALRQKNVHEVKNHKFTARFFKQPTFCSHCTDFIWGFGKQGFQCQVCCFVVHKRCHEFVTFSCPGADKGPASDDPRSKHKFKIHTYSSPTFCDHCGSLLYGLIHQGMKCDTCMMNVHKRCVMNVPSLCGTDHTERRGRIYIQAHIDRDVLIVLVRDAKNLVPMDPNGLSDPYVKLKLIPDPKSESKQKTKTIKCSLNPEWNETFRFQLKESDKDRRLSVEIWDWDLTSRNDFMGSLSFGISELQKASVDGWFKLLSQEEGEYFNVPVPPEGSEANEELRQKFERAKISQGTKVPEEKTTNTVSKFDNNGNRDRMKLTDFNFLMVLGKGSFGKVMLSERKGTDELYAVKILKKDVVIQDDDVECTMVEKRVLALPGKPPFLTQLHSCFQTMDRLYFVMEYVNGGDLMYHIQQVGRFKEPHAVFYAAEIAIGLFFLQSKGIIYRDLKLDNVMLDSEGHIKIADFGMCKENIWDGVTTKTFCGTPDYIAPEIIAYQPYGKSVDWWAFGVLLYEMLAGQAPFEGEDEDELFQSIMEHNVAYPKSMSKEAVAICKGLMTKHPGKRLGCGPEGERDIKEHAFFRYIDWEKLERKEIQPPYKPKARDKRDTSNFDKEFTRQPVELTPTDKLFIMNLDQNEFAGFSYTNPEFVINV

HCC4006 = test: Inhibition of anchorage independent cell growth in human HCC4006 cells incubated for 6 days by Alamar blue reagent based fluorescence plate reader analysis; type: functional; details: HCC4006, 144 h
[5] = biological target: Serine/threonine-protein kinase PAK 2 (Homo sapiens, UniProt Q13177); test: Inhibition of PAK2 (unknown origin)
Calu-6 = test: Antiproliferative activity against human Calu-6 cells assessed as inhibition of cell proliferation incubated for 3 days by CellTiter-Glo Luminescent Cell Viability Assay; type: functional, cell-based; details: Calu-6, 72 h
Outline: (§2)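 Cancer cell lines seeded in 384-well plates on day 1; compound added on day 2 and left for 3 days. On day 5 all medium was aspirated, and viable cells were quantified by CellTiter-Glo luminescence, which measures cellular ATP. Dose-dependent effects on proliferation were determined.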

MDA-MB-468 = test: Antiproliferative activity against human MDA-MB-468 cells assessed as inhibition of cell proliferation incubated for 3 days by CellTiter-Glo Luminescent Cell Viability Assay; type: functional, cell-based; details: MDA-MB-468, 72 h; outline: as §2
[6] = biological target: T2, Protein kinase C beta type; test: Inhibition of human PKCbeta-II in presence of ATP relative to control; details: concentration not given here
[7] = biological target: Ribosomal protein S6 kinase alpha-1 (Homo sapiens, UniProt Q15418); test: Inhibition of human RSK1 in presence of ATP by cellular assay
[8] = biological target: T3, Proto-oncogene tyrosine-protein kinase Src (Homo sapiens, UniProt P12931); test: Inhibition of human SRC in presence of ATP
[9] = Antiproliferative activity against human PaTu 8988s cells assessed as inhibition of cell proliferation incubated for 3 days by CellTiter-Glo Luminescent Cell Viability Assay; type: functional, cell-based; details: 72 h
Outline: (§3)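 Cells of each line were plated in 384-well plates on day 1 and exposed to compound from day 2 for 3 days. On day 5 all medium was aspirated. Viable cell number was read by CellTiter-Glo luminescence, which quantifies cellular ATP.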

PaTu 8988t = test: Antiproliferative activity against human PaTu 8988t cells assessed as inhibition of cell proliferation incubated for 3 days by CellTiter-Glo Luminescent cell viability assay; type: functional, cell-based; details: 72 h; outline: as §3
[10] = biological target: T3, Proto-oncogene tyrosine-protein kinase Src; test: Inhibition of human SRC in presence of ATP by cellular assay
DLD-1 [11] = test: Antitumor activity against PAK4 -/+ human DLD-1 cells xenografted in nude mouse assessed as tumor growth inhibition at 10 mg/kg, po administered once daily for 9 to 18 days relative to control; type: functional; details: time 9-18 day, read-out: TGI; outline: as §1
MDA-MB-361 = test: Antiproliferative activity against human MDA-MB-361 cells assessed as inhibition of cell proliferation incubated for 3 days by CellTiter-Glo Luminescent Cell Viability Assay; type: functional, cell-based; details: MDA-MB-361, 72 h; outline: as §2
[12] = biological target: Tyrosine-protein kinase Fyn (Homo sapiens, UniProt P06241); test: Inhibition of human FYN in presence of ATP by cellular assay
NCI-H1395 = test: Inhibition of anchorage independent cell growth in human NCI-H1395 cells incubated for 6 days by Alamar blue reagent based fluorescence plate reader analysis; type: functional; details: NCI-H1395, 144 h
SW1990 = test: Antiproliferative activity against human SW1990 cells assessed as inhibition of cell proliferation incubated for 3 days by CellTiter-Glo Luminescent Cell Viability Assay; type: functional, cell-based; details: SW1990, 72 h; outline: as §3
BT-474 = test: Antiproliferative activity against human BT-474 cells assessed as inhibition of cell proliferation incubated for 3 days by CellTiter-Glo Luminescent Cell Viability Assay; type: functional, cell-based; details: BT-474, 72 h; outline: as §2
[13] = biological target: T2, Protein kinase C beta type; test: Inhibition of human PKCbeta-II in presence of ATP by cellular assay
Target sequence in this assay (P05771 whole entry): as above

BT-549 = test: Antiproliferative activity against human BT-549 cells assessed as inhibition of cell proliferation incubated for 3 days by CellTiter-Glo Luminescent Cell Viability Assay; type: functional, cell-based; details: BT-549, 72 h; outline: as §2
GTL 16 cell line = test: Antitumor activity against human GTL-16 cell line xenografted in nude mouse assessed as tumor growth inhibition at 10 mg/kg, po administered once daily for 9 to 18 days relative to control; type: functional; details: time 9-18 day, read-out: TGI; outline: as §1
PANC-03-27 = test: Antiproliferative activity against human PANC-03-27 cells assessed as inhibition of cell proliferation incubated for 3 days by CellTiter-Glo Luminescent Cell Viability Assay; type: functional, cell-based; details: PANC-03-27, 72 h; outline: as §3
HCC1806 = test: Antiproliferative activity against human HCC1806 cells assessed as inhibition of cell proliferation incubated for 3 days by CellTiter-Glo Luminescent Cell Viability Assay; type: functional, cell-based; details: HCC1806, 72 h; outline: as §2
[14] = biological target: RAC-gamma serine/threonine-protein kinase (Homo sapiens, UniProt Q9Y243); test: Inhibition of human AKT3 in presence of ATP relative to control; details: concentration not given here
[15] = biological target: Protein kinase C theta type (Homo sapiens, UniProt Q04759); test: Inhibition of human PKCtheta assessed as inhibition constant in presence of ATP
HCC1419 = test: Antiproliferative activity against human HCC1419 cells assessed as inhibition of cell proliferation incubated for 3 days by CellTiter-Glo Luminescent Cell Viability Assay; type: functional, cell-based; details: HCC1419, 72 h; outline: as §2
[16] = biological target: Protein kinase C gamma type (Homo sapiens, UniProt P05129); test: Inhibition of human PKCgamma in presence of ATP relative to control; details: concentration not given here
HCT-116 = test: Induction of cell cycle arrest in human HCT-116 cells assessed as accumulation of cells at G0/G1 phase at 100 nM measured after 48 hrs by fluorescence activated cell sorter analysis (reference value: 50.74%); type: functional
[17] = biological target: T1, Tyrosine-protein kinase Fgr; test: Inhibition of human FGR in presence of ATP
NCI-H1437 = test: Inhibition of anchorage independent cell growth in human NCI-H1437 cells incubated for 6 days by Alamar blue reagent based fluorescence plate reader analysis; type: functional; details: NCI-H1437, 144 h
HEK293 = test: Inhibition of YFP/YFP variant coding sequence fused Mnk1/p38alpha (unknown origin) expressed in HEK293 cells incubated for 8 to 24 hrs by fluorescence based analysis; type: cell-based; details: Homo sapiens, time 8-24 hrs
M24met = test: Antitumor activity against human M24met cells xenografted in nude mouse assessed as tumor growth inhibition at 25 mg/kg, po administered once daily for 9 to 18 days relative to control; type: functional; details: time 9-18 day, read-out: TGI

T3 sequence (P12931 2-536 limits assumed): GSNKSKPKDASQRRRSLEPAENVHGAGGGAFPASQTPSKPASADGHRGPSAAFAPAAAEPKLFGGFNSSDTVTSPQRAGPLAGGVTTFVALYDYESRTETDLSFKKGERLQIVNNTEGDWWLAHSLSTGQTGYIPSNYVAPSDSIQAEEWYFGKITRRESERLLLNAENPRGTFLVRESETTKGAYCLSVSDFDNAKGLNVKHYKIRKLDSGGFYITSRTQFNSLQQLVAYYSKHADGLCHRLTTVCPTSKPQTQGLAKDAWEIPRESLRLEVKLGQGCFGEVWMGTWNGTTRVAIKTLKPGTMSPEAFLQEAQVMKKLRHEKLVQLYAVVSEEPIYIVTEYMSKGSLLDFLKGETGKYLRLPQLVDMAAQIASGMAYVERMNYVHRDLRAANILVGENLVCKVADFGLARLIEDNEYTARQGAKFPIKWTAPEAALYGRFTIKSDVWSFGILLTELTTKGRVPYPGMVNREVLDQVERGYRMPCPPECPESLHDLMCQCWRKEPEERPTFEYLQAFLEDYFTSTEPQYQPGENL
T1 sequence (P09769 whole entry): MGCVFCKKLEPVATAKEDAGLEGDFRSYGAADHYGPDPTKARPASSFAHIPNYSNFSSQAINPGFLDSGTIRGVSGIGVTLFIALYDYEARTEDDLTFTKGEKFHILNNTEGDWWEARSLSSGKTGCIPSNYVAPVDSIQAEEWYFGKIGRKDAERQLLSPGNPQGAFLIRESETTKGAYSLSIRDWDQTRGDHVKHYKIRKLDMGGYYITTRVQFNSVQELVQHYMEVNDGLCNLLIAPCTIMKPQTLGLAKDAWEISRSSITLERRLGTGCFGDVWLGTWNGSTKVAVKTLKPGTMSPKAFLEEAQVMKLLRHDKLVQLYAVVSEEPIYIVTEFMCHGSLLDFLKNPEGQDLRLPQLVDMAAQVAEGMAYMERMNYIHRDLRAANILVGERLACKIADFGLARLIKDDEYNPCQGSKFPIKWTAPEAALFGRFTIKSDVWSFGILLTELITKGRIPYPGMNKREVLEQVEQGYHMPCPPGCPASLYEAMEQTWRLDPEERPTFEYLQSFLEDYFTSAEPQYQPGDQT
Sequence of Ribosomal protein S6 kinase alpha-1 (Q15418 whole entry): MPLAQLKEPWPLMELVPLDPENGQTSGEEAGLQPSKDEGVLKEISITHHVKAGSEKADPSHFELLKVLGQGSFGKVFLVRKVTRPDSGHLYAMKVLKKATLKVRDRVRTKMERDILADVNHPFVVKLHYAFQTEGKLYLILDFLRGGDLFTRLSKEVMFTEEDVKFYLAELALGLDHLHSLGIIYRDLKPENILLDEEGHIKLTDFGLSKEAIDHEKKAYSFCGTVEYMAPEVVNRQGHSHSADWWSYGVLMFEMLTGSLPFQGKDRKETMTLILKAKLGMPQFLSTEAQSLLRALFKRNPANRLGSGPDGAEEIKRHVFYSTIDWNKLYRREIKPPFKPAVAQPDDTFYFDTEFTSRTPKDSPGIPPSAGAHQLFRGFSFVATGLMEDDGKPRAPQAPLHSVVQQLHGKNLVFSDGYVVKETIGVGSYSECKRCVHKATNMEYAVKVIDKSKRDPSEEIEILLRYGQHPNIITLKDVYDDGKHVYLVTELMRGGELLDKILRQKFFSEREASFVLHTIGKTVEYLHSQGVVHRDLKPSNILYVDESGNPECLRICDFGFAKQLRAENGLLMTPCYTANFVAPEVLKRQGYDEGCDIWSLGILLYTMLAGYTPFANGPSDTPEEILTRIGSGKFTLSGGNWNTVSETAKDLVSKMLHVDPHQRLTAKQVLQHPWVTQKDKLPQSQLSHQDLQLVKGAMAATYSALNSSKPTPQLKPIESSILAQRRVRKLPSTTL
Sequence of Tyrosine-protein kinase Fyn (P06241 whole entry): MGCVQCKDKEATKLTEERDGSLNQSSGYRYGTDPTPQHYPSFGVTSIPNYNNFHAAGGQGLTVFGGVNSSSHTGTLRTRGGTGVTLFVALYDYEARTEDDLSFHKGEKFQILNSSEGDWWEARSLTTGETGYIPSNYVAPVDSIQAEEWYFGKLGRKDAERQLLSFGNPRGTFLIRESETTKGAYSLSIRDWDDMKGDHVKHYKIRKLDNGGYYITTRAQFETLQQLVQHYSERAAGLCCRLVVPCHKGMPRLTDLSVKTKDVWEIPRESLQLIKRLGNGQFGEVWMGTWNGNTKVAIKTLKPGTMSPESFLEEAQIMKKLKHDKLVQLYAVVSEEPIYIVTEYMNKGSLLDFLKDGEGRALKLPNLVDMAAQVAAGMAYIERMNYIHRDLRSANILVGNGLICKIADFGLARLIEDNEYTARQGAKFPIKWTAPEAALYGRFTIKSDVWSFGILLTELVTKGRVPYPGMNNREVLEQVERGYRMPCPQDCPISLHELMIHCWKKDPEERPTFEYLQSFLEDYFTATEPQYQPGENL
Sequence of Serine/threonine-protein kinase PAK 2 (Q13177 whole entry): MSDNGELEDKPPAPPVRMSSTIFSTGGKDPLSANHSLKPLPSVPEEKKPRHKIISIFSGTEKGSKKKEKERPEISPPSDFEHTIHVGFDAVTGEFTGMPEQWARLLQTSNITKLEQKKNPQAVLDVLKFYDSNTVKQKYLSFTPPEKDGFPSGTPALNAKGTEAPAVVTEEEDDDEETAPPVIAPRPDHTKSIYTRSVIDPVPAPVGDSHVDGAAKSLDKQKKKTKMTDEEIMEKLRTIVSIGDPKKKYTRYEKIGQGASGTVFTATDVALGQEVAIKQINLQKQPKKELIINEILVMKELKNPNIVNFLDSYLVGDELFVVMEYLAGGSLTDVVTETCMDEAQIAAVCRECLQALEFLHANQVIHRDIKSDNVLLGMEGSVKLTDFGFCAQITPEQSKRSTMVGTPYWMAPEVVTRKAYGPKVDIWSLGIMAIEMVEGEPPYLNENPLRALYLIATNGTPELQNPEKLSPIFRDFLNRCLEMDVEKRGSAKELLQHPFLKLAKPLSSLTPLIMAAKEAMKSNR
Sequence of Protein kinase C theta type (Q04759 whole entry): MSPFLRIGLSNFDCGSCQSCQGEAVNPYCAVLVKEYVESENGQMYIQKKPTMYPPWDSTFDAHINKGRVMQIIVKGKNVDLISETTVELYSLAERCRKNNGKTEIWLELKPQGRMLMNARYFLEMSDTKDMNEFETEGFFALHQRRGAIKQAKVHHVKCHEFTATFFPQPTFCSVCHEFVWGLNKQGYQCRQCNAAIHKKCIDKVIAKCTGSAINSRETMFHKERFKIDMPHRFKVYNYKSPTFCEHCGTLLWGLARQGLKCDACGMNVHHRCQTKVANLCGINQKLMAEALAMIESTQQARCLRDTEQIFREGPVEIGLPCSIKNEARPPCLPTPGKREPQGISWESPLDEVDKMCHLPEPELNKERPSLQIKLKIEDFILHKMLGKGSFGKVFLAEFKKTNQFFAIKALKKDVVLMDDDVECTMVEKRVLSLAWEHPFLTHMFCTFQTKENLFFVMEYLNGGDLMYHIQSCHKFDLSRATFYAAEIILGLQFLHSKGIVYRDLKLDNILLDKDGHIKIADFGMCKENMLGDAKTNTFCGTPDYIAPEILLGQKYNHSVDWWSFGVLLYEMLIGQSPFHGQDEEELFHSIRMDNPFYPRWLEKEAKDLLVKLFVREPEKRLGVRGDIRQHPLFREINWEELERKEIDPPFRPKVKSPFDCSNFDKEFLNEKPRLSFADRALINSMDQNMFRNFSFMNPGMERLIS

Cc1nc(Nc2n[nH]c3c2CN(C(=O)N[C@H](CN(C)C)c2ccccc2)C3(C)C)c2sccc2n1 [PF-03758309]
concentration at 144 h [1]: 0.14 nM | inhibition in vivo at 20 mg/kg (DLD-1 [2]): 0% | Ki [3]: 15 nM | IC50 [4]: 280 nM | IC50 (HCC4006): 3.79 nM | IC50 [5]: 190 nM | IC50 (Calu-6): 7.3 nM | IC50 (MDA-MB-468): 0.63 nM | inhibition [6]: 90% | IC50 [7]: 543 nM | IC50 [8]: 55 nM | IC50 [9]: 738 nM | IC50 (PaTu 8988t): 73 nM | IC50 [10]: 2210 nM | inhibition in vivo at 10 mg/kg (DLD-1 [11]): 0% | IC50 (MDA-MB-361): 6.9 nM | IC50 [12]: 1090 nM | IC50 (NCI-H1395): 7.62 nM | IC50 (SW1990): 127 nM | IC50 (BT-474): 1.8 nM | IC50 [13]: 1390 nM | IC50 (BT-549): 0.41 nM | inhibition in vivo at 10 mg/kg (GTL 16 cell line): 0% | IC50 (PANC-03-27): 32 nM | IC50 (HCC1806): 1.2 nM | inhibition [14]: 74% | Ki [15]: 10 nM | IC50 (HCC1419): 0.79 nM | inhibition [16]: 92% | Activity (HCT-116): 49.41% | IC50 [17]: 23.4 nM | IC50 (NCI-H1437): 4.8 nM | inhibition (HEK293): Active | inhibition in vivo at 25 mg/kg (M24met): 85%
